Experimental data taken from ChEMBL document CHEMBL2380267, “Structural optimization, biological evaluation, and application of peptidomimetic prostate specific antigen inhibitors” (J Med Chem, 2013).
Active and inactive are the calls of the source. The rule behind the calls is not given here. Non-standard residues stand in square brackets, D forms with d. Residues, ends and D or L forms follow the SMILES beside them. *: point of attachment. X4 = CC1(C)[C@@H]2C[C@H]1[C@]1(C)OB([C@@H](CCCBr)N*)O[C@@H]1C2; dboroNva(5-Br) = OB(O)[C@@H](CCCBr)N*; dboroPhe = OB(O)[C@@H](Cc1ccccc1)N*; Benzoyl(4-I) = O=C(c1ccc(I)cc1)*; X2 = CC(C)C[C@@H](N*)B(O)O; Nle = CCCC[C@H](N)C(=O)O; Cbz = O=C(OCc1ccccc1)*; Ahx = NCCCCCC(=O)O

What was measured:
[1] = Inhibition of bovine pancreas chymotrypsin using Suc-AAPF-AMC as substrate measured for 30 mins by fluorescence assay; design: species or system Bos taurus
Outline: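 Inhibitor added from DMSO stock; substrate added last and AMC fluorescence read immediately. Ki = 1/slope × 1/(1+[S]/Km), from V0/Vi−1 plotted against [I].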

[2] = Selectivity ratio of Ki for bovine pancreas chymotrypsin to Ki for human seminal fluid PSA
[3] = Half life in ip dosed mouse; type: ADME, organism-based; conditions: in vivo
Outline: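 Four animals sacrificed per time point; plasma counts per second normalised to starting counts.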

[4] = Selectivity ratio of Ki for human seminal fluid PSA to Ki for bovine pancreas chymotrypsin
[5] = test system: Mus musculus; test: Toxicity in nude mouse xenografted with human LNCAP cells expressing PSA assessed as body weight loss at 10 mg/kg, iv qd measured 5 days/week for 3 weeks; type: organism-based; design: dose 10 mg/kg, route intravenous; conditions: in vivo
Outline: (§1)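 Nude male mice (n = 10 per group) carrying subcutaneous PSA-producing LNCaP xenografts. Dosed 10 mg/kg iv once daily for three cycles of five consecutive days, compound in sterile saline; controls untreated. Tumor measured by caliper, volume = L × W × H × […]. Tumor size and body weight recorded twice per week.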

[6] = test system: LNCaP; test: Antitumor activity against human LNCAP cells expressing PSA xenografted in nude mouse assessed as tumor incident at 10 mg/kg, iv qd administered 5 days/week for 3 weeks measured after 3 weeks; type: functional, organism-based; design: dose 10 mg/kg; outline: as §1
[7] = test system: LNCaP; test: Antitumor activity against human LNCAP cells expressing PSA xenografted in nude mouse assessed as delay in tumor growth at 10 mg/kg, iv qd administered 5 days/week for 3 weeks measured after 2 weeks; type: functional, organism-based; design: dose 10 mg/kg; outline: as §1
[8] = test system: Mus musculus; test: Inhibition of total PSA level in nude mouse serum xenografted with human LNCAP cells at 10 mg/kg, iv qd administered 5 days/week for 3 weeks measured 24 hrs post last dose by ELISA relative to control; type: functional
Outline: (§2)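 LNCaP xenograft-bearing nude mice dosed 10 mg/kg iv (sterile saline) once daily, five consecutive days/week for three courses; controls untreated. Serum free and total PSA measured by ELISA 24 h after the last dose, also expressed per g tumor.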

[9] = test system: Mus musculus; test: Inhibition of free PSA level in nude mouse serum xenografted with human LNCAP cells at 10 mg/kg, iv qd administered 5 days/week for 3 weeks measured 24 hrs post last dose by ELISA relative to control; type: functional; outline: as §2
[10] = target: T1, Prostate-specific antigen (Homo sapiens, UniProt P07288); test: Inhibition of PSA (unknown origin)
T1 sequence (P07288 whole entry): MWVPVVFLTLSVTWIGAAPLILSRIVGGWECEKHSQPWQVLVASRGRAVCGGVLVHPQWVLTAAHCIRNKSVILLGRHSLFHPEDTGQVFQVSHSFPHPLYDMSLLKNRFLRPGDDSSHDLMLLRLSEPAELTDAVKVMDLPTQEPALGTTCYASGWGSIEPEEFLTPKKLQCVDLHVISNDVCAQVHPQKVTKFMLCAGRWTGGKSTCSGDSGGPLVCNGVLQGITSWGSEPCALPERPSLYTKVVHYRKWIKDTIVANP

[11] = test system: Mus musculus; test: Biodistribution in tumor of nude mouse xenografted with human LNCAP cells expressing PSA at 230 to 580 uCi after 3 to 4 hrs by gamma counting analysis; type: ADME, organism-based, Neoplasm; conditions: in vivo
Outline: (§3)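 Single mice sacrificed at 2, 4 and 6 h (or 2 and 4 h). Liver, kidney, heart, brain, muscle and tumor weighed and gamma-counted. Counts corrected for background and decay; %ID/g calculated against 0.01 mL of dosing solution.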

[12] = test system: Kidney; test: Biodistribution in nude mouse kidney xenografted with human LNCAP cells expressing PSA at 230 to 580 uCi after 2 hrs by gamma counting analysis; type: ADME, organism-based; conditions: in vivo; outline: as §3
[13] = test system: Liver; test: Biodistribution in nude mouse liver xenografted with human LNCAP cells expressing PSA at 230 to 580 uCi after 2 hrs by gamma counting analysis; type: ADME, organism-based; conditions: in vivo; outline: as §3
[14] = target: T1, Prostate-specific antigen; test: Inhibition of PSA (unknown origin) using Mu-SRKSQQY-AMC as substrate by fluorescence assay
Outline: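 Inhibitor added from DMSO stock. AMC fluorescence (ex 370, em 465 nm) followed over 30 min in triplicate. Ki = 1/slope × 1/(1+[S]/Km), from V0/Vi−1 plotted against [I].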

CCCC[C@H](NC(=O)[C@H](CCC(N)=O)NC(=O)[C@H](CO)NC(=O)CCCCCN)C(=O)N[C@H](Cc1ccccc1)B(O)O
Ki [1]: 0.00377 µM | Ratio Ki [2]: 0.17

CCCC[C@H](NC(=O)[C@H](CCC(N)=O)NC(=O)[C@H](CO)NC(=O)[C@H](CO)NC(=O)CCCCCNC(=O)c1ccc([125I])cc1)C(=O)N[C@H](CCCBr)B(O)O
half-life [3]: 0.2 h

CCCC[C@H](NC(=O)[C@H](CCC(N)=O)NC(=O)[C@H](CO)NC(=O)[C@H](Cc1ccccc1)NC(=O)CCCCCN)C(=O)N[C@H](Cc1ccccc1)B(O)O (H-[Ahx]FSQ[Nle]-dboroPhe)
Ratio Ki [4]: 450 | Ki [1]: 0.000135 µM | Ratio Ki [2]: 0.002

CCCC[C@H](NC(=O)[C@H](CCC(N)=O)NC(=O)[C@H](CO)NC(=O)[C@H](Cc1ccccc1)NC(=O)CCCCCN)C(=O)N[C@H](CCCBr)B(O)O (H-[Ahx]FSQ[Nle]-{dboroNva(5-Br)})
Activity [5]: Non-toxic | Activity [6]: inactive | Ki [1]: 0.581 µM | Activity [7]: Active | inhibition in vivo at 10 mg/kg [8]: 40% | Ratio Ki [2]: 8.03 | inhibition in vivo at 10 mg/kg [9]: 23%

CCCC[C@H](NC(=O)[C@H](CCC(N)=O)NC(=O)[C@H](CO)NC(=O)C[C@H](Cc1ccc2ccccc2c1)NC(=O)CCCCCN)C(=O)N[C@H](Cc1ccccc1)B(O)O
Ki [1]: 0.00721 µM | Ratio Ki [2]: 0.03

CCCC[C@H](NC(=O)[C@H](CCC(N)=O)NC(=O)[C@H](CO)NC(=O)[C@H](Cc1ccccc1)NC(=O)CCCCCNC(=O)c1ccc(I)cc1)C(=O)N[C@H](CCCBr)B(O)O ({Benzoyl(4-I)-Ahx}-FSQ[Nle]-{dboroNva(5-Br)})
Ki [1]: 0.653 µM | Ratio Ki [2]: 10.1

CCCC[C@H](NC(=O)[C@H](CCC(N)=O)NC(=O)[C@H](CO)NC(=O)[C@H](Cc1ccccc1)NC(=O)CCCCCN)C(=O)N[C@H](CCCBr)B1O[C@@H]2C[C@H]3C[C@H](C3(C)C)[C@]2(C)O1 (H-[Ahx]FSQ[Nle]-X4)
Ki [1]: 0.496 µM | Ratio Ki [2]: 6.77

CCCC[C@H](NC(=O)[C@H](CCC(N)=O)NC(=O)[C@H](CO)NC(=O)[C@H](CO)NC(=O)CCCCCN)C(=O)N[C@H](CC(C)C)B(O)O (H-[Ahx]SSQ[Nle]-X2)
Ki [1]: 0.138 µM | Ratio Ki [2]: 3.2

CCCC[C@H](NC(=O)[C@H](CCCCN)NC(=O)[C@H](CO)NC(=O)[C@H](CO)NC(=O)OCc1ccccc1)C(=O)N[C@H](Cc1ccccc1)B(O)O (Cbz-SSK[Nle]-dboroPhe)
Ki [1]: 0.0181 µM | Ratio Ki [2]: 0.11

O=C(OCc1ccccc1)c1cccc(CC(=O)N2C(=O)[C@@H](Cc3ccc(O)cc3)[C@H]2C(=O)OCc2ccccc2)c1
IC50 [10]: 0.226 µM

CCCC[C@H](NC(=O)[C@H](CCC(N)=O)NC(=O)[C@H](CO)NC(=O)CCCCCN)C(=O)N[C@H](CCCBr)B(O)O
Ki [1]: 0.251 µM | Ratio Ki [2]: 0.83

CCCC[C@H](NC(=O)[C@H](CCC(N)=O)NC(=O)[C@H](CO)NC(=O)C[C@H](Cc1ccc2ccccc2c1)NC(=O)CCCCCN)C(=O)N[C@H](CCCBr)B(O)O
Ki [1]: 0.506 µM | Ratio Ki [2]: 4.94

CCCC[C@H](NC(=O)[C@H](CCC(N)=O)NC(=O)[C@H](CO)NC(=O)[C@H](C)NC(=O)CCCCCN)C(=O)N[C@H](Cc1ccccc1)B(O)O (H-[Ahx]ASQ[Nle]-dboroPhe)
Ki [1]: 0.0362 µM | Ratio Ki [2]: 0.12

CCCC[C@H](NC(=O)[C@H](CCC(N)=O)NC(=O)[C@H](CO)NC(=O)[C@H](Cc1ccccc1)NC(=O)CCCCCNC(=O)c1ccc([125I])cc1)C(=O)N[C@H](CCCBr)B(O)O
Drug uptake [11]: Active | Drug uptake [12]: Active | Drug uptake [13]: Active

CCCC[C@H](NC(=O)[C@H](CCC(N)=O)NC(=O)[C@H](CO)NC(=O)[C@H](C)NC(=O)CCCCCN)C(=O)N[C@H](CCCBr)B(O)O (H-[Ahx]ASQ[Nle]-{dboroNva(5-Br)})
Ki [1]: 0.166 µM | Ratio Ki [2]: 3.18

CC(C)C[C@H](NC(=O)[C@H](CCCCN)NC(=O)[C@H](CO)NC(=O)[C@@H](N)CO)C(=O)N[C@H](C=O)CCC(N)=O (H-SSKLQ-aldehyde)
Ki [14]: 45 µM

CCCC[C@H](NC(=O)[C@H](CCC(N)=O)NC(=O)[C@H](CO)NC(=O)C[C@H](Cc1ccc2ccccc2c1)NC(=O)CCCCCNC(=O)c1ccc([125I])cc1)C(=O)N[C@H](Cc1ccccc1)B(O)O
Drug uptake [11]: Active | Drug uptake [12]: Active | half-life [3]: 2.7 h | Drug uptake [13]: Active

CCCC[C@H](NC(=O)[C@H](CCCCN)NC(=O)[C@H](CO)NC(=O)[C@H](CO)NC(=O)OCc1ccccc1)C(=O)N[C@H](CCCBr)B(O)O (Cbz-SSK[Nle]-{dboroNva(5-Br)})
Ki [1]: 0.197 µM | Ratio Ki [2]: 8.13

CCCC[C@H](NC(=O)[C@H](CCC(N)=O)NC(=O)[C@H](CO)NC(=O)[C@H](Cc1ccccc1)NC(=O)CCCCCNC(=O)c1ccc([125I])cc1)C(=O)N[C@H](CCCBr)B1O[C@@H]2C[C@H]3C[C@H](C3(C)C)[C@]2(C)O1
Drug uptake [11]: Active | Drug uptake [12]: Active | Drug uptake [13]: Active
